Source: PubChem BioAssay
H9c2 TAG inh – triacylglycerol accumulation inhibition; inhibition, % at 12.5 µM; 230,000 tested, 0.66% active; H9c2 cells, Nile Red lipid (TAG) fluorescence; cells loaded with 200 µM oleic acid;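 active means pattern-corrected inhibition of lipid staining of at least 50% with the nuclear-stain viability signal not falling by more than 50%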;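 further: 0% = DMSO wells and 100% = triacsin C control wells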
iPSC survival up – increases survival of single human iPS cells; hiPSC single-cell survival, ATPlite luminescence; 100% = ROCK inhibitor wells, 0% = DMSO; survival enhancement, % at 20 µM; 360,000 tested, 0.044% active; in the data active means survival enhancement above about 18%;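 further: cells exposed to compounds for 16 hours before the ATP read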
Gli-Sufu block – Gli-Sufu pathway antagonism. Sufu-KO-LIGHT fibroblasts, Gli luciferase reporter luminescence. AID 588413. inhibition, % at 5 µM. 340,000 tested, 0.74% active;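 active means inhibition above about 55%, limit read from the data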;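 further: 0% = DMSO-treated cells and 100% = wells with medium but no cells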
697 NFkB inh – inhibitors of the PMA/ionomycin-induced NF-kB reporter in 697 B cells; 697 B-cell NF-kB luciferase reporter, 16 h; inhibition, % at 4 µM; 330,000 tested, 0.33% active; AID 435022; in the data active means inhibition above about 35%
Jurkat NFkB inh – lowers PMA/ionomycin-induced NF-kB signal in Jurkat cells | 330,000 tested, 0.53% active | AID 435003 | PMA/ionomycin-induced NF-kB luciferase reporter, luminescence | inhibition, % at 4 µM; in the data active means inhibition above about 50%
Lipid droplet – hepatic lipid droplet formation modulation; AID 1656; inhibition, % at 6.5 µM; AML12 mouse hepatocytes, oleate lipid droplets, BODIPY imaging; 240,000 tested, 0.4% active;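 active means lipid droplet intensity inhibited by at least 50%, with more than 500 cells counted; inconclusive means wells with under 300 cells, treated as cytotoxic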
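Material: mouse AML12 hepatocyte cell line, fixed after treatment; Timing: compound with oleate, overnight; Technique: high-content imaging of BODIPY-stained droplets and DAPI nuclei; Probe or stimulus: oleate, 100 µM final; Dosing: compound at 6.5 µM only.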
Jurkat NFkB conf – inhibitors of the PMA/ionomycin-induced NF-kB reporter in Jurkat cells, retest; shares compounds with Jurkat NFkB inh; Jurkat NF-kB luciferase, 16 h; inhibition, % at 4 µM; 2,700 tested, 27% active;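 active means inhibition reaching about 45% at 4 µM in either replicate, limit read from the data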;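 further: plate controls were PMA/ionomycin stimulated DMSO wells for no effect and unstimulated DMSO wells for full effect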
697 NFkB conf – inhibitors of the PMA/ionomycin-induced NF-kB reporter in 697 B cells, retest; inhibition, % at 4 µM; 2,000 tested, 35% active; shares compounds with 697 NFkB inh; AID 449746; 697 B-cell NF-kB luciferase, 16 h; in the data active means inhibition mostly above about 28%, no sharp cut-off; inactive means mostly below about 22%
* hit, by the source's call. In the library only some 1.8% were active in any assay of this set; here they are far more common.

Screening C[C@@H]1CN([C@H](C)CO)C(=O)c2cc(NC(=O)Nc3ccc(F)cc3)ccc2O[C@@H](C)CCCCO[C@H]1CN(C)Cc1ccc(C(=O)O)cc1 returned H9c2 TAG inh -4.2 and iPSC survival up 2.3.
`COC(=O)CCn1nnc(-c2ccc(C(C)C)cc2)n1` gave H9c2 TAG inh -10.0, iPSC survival up -1.3, Gli-Sufu block 56.7*, 697 NFkB inh 69.4*, Jurkat NFkB inh 64.0*, Lipid droplet -0.5, Jurkat NFkB conf 61.2* and 697 NFkB conf 77.8*.
For COc1cccc(C2=Nn3c(nnc3-c3ccccc3O)SC2)c1 the results were H9c2 TAG inh 8.3, iPSC survival up 12.0, Gli-Sufu block 6.2, 697 NFkB inh -21.7, Jurkat NFkB inh 5.5 and Lipid droplet 29.2.
Screening c1ccc2sc(NN=C3CCCCCC3)nc2c1 returned H9c2 TAG inh 16.7, iPSC survival up -2.5, Gli-Sufu block -50.7, 697 NFkB inh -388.3, Jurkat NFkB inh -155.9, Lipid droplet -0.9, Jurkat NFkB conf -91.7 and 697 NFkB conf -319.5.
Screening CCOC(=O)C1CCCN(S(=O)(=O)c2ccc(C)cc2)C1 (stereo unspecified) returned H9c2 TAG inh -14.0, iPSC survival up 3.5, Gli-Sufu block 3.9, 697 NFkB inh -16.6, Jurkat NFkB inh 3.0 and Lipid droplet -13.7.
`Cc1ccc(-c2cnn3c(N4CCOCC4)cc(C)nc23)cc1` gave iPSC survival up -0.2, Gli-Sufu block 16.2, 697 NFkB inh -280.3, Jurkat NFkB inh -140.4, Lipid droplet 4.8 and 697 NFkB conf -236.8.
For COC(=O)c1cn[nH]c1NC(=S)Nc1ccc(Cl)c(Cl)c1 the results were iPSC survival up -1.8, Gli-Sufu block -32.2, 697 NFkB inh -419.8, Jurkat NFkB inh -277.6, Lipid droplet 17.3, Jurkat NFkB conf -108.7 and 697 NFkB conf -214.8.
For Cc1c(C(=O)Nc2nccs2)oc2ccccc12 the results were H9c2 TAG inh 22.4 and iPSC survival up -0.5.
`Cc1ccc(CN(C)C(=O)C2CCC(=O)N(C3CCCCCC3)C2)cc1` (stereo unspecified) gave iPSC survival up 0.8, Gli-Sufu block -2.7, 697 NFkB inh -1.4, Jurkat NFkB inh 0.9 and Lipid droplet 1.9.
Cc1nn(CCCC(=O)Nc2cc(Oc3ccccc3)cc([N+](=O)[O-])c2)c(C)c1[N+](=O)[O-] was read as iPSC survival up -1.4, Gli-Sufu block 5.5, 697 NFkB inh -20.3, Jurkat NFkB inh 14.7 and Lipid droplet 4.1.
Screening Cn1nc(-c2ccccc2)cc1NC(=O)c1cccs1 returned H9c2 TAG inh -7.6, iPSC survival up 2.9, Gli-Sufu block -0.5, 697 NFkB inh 10.2, Jurkat NFkB inh 1.4 and Lipid droplet -14.9.
C[C@@H]1C=CC(=O)O[C@@H]1c1ccc(C(F)(F)F)cc1 was read as 697 NFkB inh 60.4*, Jurkat NFkB inh 97.2*, Lipid droplet 24.3, Jurkat NFkB conf 96.8* and 697 NFkB conf -40.6.
Cc1ccc(-c2nc3ccc([N+](=O)[O-])cc3[nH]2)cc1 was read as H9c2 TAG inh -11.7, iPSC survival up -2.5, Gli-Sufu block -53.6, 697 NFkB inh -303.6, Jurkat NFkB inh -211.8, Lipid droplet -4.3, Jurkat NFkB conf -116.3 and 697 NFkB conf -432.5.
`COc1ccc(C)c2sc(=NC(=O)c3ccc(C(C)=O)cc3)n(C)c12` gave H9c2 TAG inh 9.2, iPSC survival up -0.3, Gli-Sufu block -61.0, 697 NFkB inh -358.8, Jurkat NFkB inh -251.1, Lipid droplet -10.5, Jurkat NFkB conf -136.3 and 697 NFkB conf -154.6.
`O=C(/C=C/Nc1ccc(F)cc1)c1ccc(Br)cc1` gave H9c2 TAG inh 1.9, iPSC survival up -2.0, Gli-Sufu block -116.7, 697 NFkB inh -164.4, Jurkat NFkB inh -163.1, Lipid droplet -9.6 and Jurkat NFkB conf 14.7.
CCCOc1ccc(C(=O)Nc2cc(S(=O)(=O)N3CCOCC3)ccc2N2CCOCC2)cc1 was read as H9c2 TAG inh -2.6, iPSC survival up -0.3, Gli-Sufu block 2.1, 697 NFkB inh 26.1 and Jurkat NFkB inh 16.3.
Screening CC(C)(C)N(Cc1ccccc1)C(=O)COC(=O)c1ccc([N+](=O)[O-])o1 returned H9c2 TAG inh 6.3, iPSC survival up -1.6, Gli-Sufu block -9.0, 697 NFkB inh 20.5 and Jurkat NFkB inh 5.8.
Screening COc1cccc2c1C(=O)c1c(O)c3c(c(O)c1C2=O)C[C@@](O)(C(=O)CO)C[C@@H]3O[C@H]1C[C@H](N)[C@H](O)[C@H](C)O1 returned H9c2 TAG inh 45.9, iPSC survival up -3.8, Gli-Sufu block 52.8, 697 NFkB inh 93.6*, Jurkat NFkB inh 90.4*, Lipid droplet inconclusive, Jurkat NFkB conf 88.7* and 697 NFkB conf 76.8*.
Screening O=c1c2ccccc2oc2cc(NCCCn3ccnc3)ccc12 returned H9c2 TAG inh 8.3, iPSC survival up -4.7, Gli-Sufu block -70.9, 697 NFkB inh -217.8, Jurkat NFkB inh -177.7 and Jurkat NFkB conf -83.9.
Cc1ccccc1-c1nc2cc(NC(=O)C3CC3)ccc2o1 was read as H9c2 TAG inh 17.6, iPSC survival up 0.3, Gli-Sufu block -106.0, 697 NFkB inh -302.3, Jurkat NFkB inh -234.9, Lipid droplet 7.7, Jurkat NFkB conf -126.5 and 697 NFkB conf -245.3.
`O=C(O)c1cccc(COc2ccccc2Cl)c1` gave iPSC survival up -3.8, Gli-Sufu block -103.4, 697 NFkB inh 67.0*, Jurkat NFkB inh 81.9*, Lipid droplet -9.2, Jurkat NFkB conf 78.4* and 697 NFkB conf 42.8*.
Cc1ccnc(NC(=O)c2oc3ccccc3c2C)c1 was read as H9c2 TAG inh -4.6, iPSC survival up 0.0, Gli-Sufu block -80.4, 697 NFkB inh -187.6, Jurkat NFkB inh -168.3 and Jurkat NFkB conf -116.5.
Screening CC(C)(C)c1ccc(C(=O)N2CCCCCC2=O)cc1 returned H9c2 TAG inh -13.1, iPSC survival up 0.3, Gli-Sufu block 43.4, 697 NFkB inh 71.1*, Jurkat NFkB inh 53.6*, Lipid droplet -7.9, Jurkat NFkB conf 66.8* and 697 NFkB conf 66.3*.
For CSc1ncccc1C(=O)Nc1cc(C)ccn1 the results were H9c2 TAG inh 4.0, iPSC survival up -0.3, Gli-Sufu block -13.9, 697 NFkB inh 5.4, Jurkat NFkB inh 11.2 and Lipid droplet 9.3.
COc1ccc(C(=O)Nc2ccc3ccccc3c2)c(OC)c1 was read as H9c2 TAG inh -7.9, iPSC survival up -0.6, Gli-Sufu block -83.7, 697 NFkB inh -280.1, Jurkat NFkB inh -181.1, Lipid droplet -16.3, Jurkat NFkB conf -123.2 and 697 NFkB conf -383.4.
